The text below walks through data of ChEMBL document CHEMBL1121430, “Bicyclic and tricyclic ergoline partial structures. Rigid 3-(2-aminoethyl)pyrroles and 3- and 4-(2-aminoethyl)pyrazoles as dopamine agonists” (1980).

Common to all, as to format: functional
Assay [1] concerns Rattus norvegicus. The experiment in a line: Dopaminergic activity causing prolactin inhibition in reserpinized rat after i.p. administration at dosage of 5.0 mg/kg. The note with it: ip, route intraperitoneal.
The subject of assay [2] is Rattus norvegicus. The experiment in a line: Percentage of lesioned rats exhibiting contralateral turning after intraperitoneal dosage of 1.0 mg/kg. Put shortly:
(§1)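 Rats with unilateral 6-hydroxydopamine nigrostriatal lesions dosed i.p.; contralateral rotation scored as % of rats turning and average turns during first 15 min after turning began; 6-10 rats per group. Method of Ungerstedt and Arbuthnot.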

For assay [3], the system named is Rattus norvegicus. The experiment in a line: Average turns of rat / 1st 15 min at intraperitoneal dosage of 1.0 mg/kg.
Assay [4] relates to Rattus norvegicus. Nature of the assay: (§2) Percentage of lesioned rats exhibiting contralateral turning after intraperitoneal dosage of 0.1 mg/kg. Put shortly: (§3)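 Rats with unilateral 6-hydroxydopamine nigrostriatal lesions dosed intraperitoneally; contralateral rotation scored as percentage of rats turning and average turns counted over first 15 min after turning began; 6-10 rats per group.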

The subject of assay [5] is Rattus norvegicus. The experiment in a line: (§4) Tested for average turns of rat / 1st 15 min at intraperitoneal dosage of 0.1 mg/kg. In short, it runs like this: as §3
Assay [6] is filed under the species Rattus norvegicus. The experiment in a line: animal or person. The note with it: ip, route intraperitoneal.
The subject of assay [7] is Rattus norvegicus. Described as §4. Put shortly: as §1
The source holds these as a separate data set.

For assay [8], the system named is Rattus norvegicus. The experiment in a line: (§5) Control Serum prolactin level in reserpinized rat after i.p. administration at dosage of 0.5 mg/kg. The note with it: route intraperitoneal.
The test system of assay [9] is Rattus norvegicus. The experiment in a line: (§6) Control Serum prolactin level in reserpinized rat after i.p. administration at dosage of 0.05 mg/kg. As to conditions: route intraperitoneal.
Assay [10] concerns Rattus norvegicus. Described as §2. In short, it runs like this: as §1
This is another data set of the same source.

In assay [11] the test system is Rattus norvegicus. The experiment in a line: Dopaminergic activity causing prolactin inhibition in reserpinized rat after i.p. administration at dosage of 0.5 mg/kg. As to conditions: ip, route intraperitoneal.
Assay [12] concerns Rattus norvegicus. Nature of the assay: (§7) Tested for lowering of serum prolactin level in reserpinized rat after i.p. administration at dosage of 0.05 mg/kg. The note with it: route intraperitoneal.
Assay [13] deals with Rattus norvegicus. Nature of the assay: Tested for lowering of serum prolactin level in reserpinized rat after i.p. administration at dosage of 0.5 mg/kg. The note with it: route intraperitoneal.
The test system of assay [14] is Rattus norvegicus. Nature of the assay: Tested for average turns of rat / 1st 15 min at intraperitoneal dosage of 1.0 mg/kg. Put shortly: as §3
Assay [15] concerns Rattus norvegicus. The assay is described as §5. The note with it: route intraperitoneal. In short, it runs like this:
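Reserpinized male rats, intraperitoneal dosing; serum prolactin of vehicle control group reported in ng/mL as mean ± standard error, 10 rats per group, for comparison with treated group.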
The source holds these as a separate data set.

The test system of assay [16] is Rattus norvegicus. Nature of the assay: Dopaminergic activity causing prolactin inhibition in reserpinized rat after i.p. administration at dosage of 0.05 mg/kg. The note with it: ip, route intraperitoneal. Put shortly: (§8)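 Male rats pretreated with reserpine; drug given i.p. and serum prolactin measured (ng/mL) in controls and treated groups; % inhibition relative to control; mean ± SE for 10 rats per group; significance level p reported. Method of Clemens et al.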

Assay [17] concerns Rattus norvegicus. The assay is described as §7. The note with it: route intraperitoneal. In short, it runs like this:
(§9)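 Serum prolactin measured in reserpinized male rats given drug intraperitoneally; control group serum level alongside treated level; percent inhibition derived from control versus treated means; mean ± standard error for 10 rats per group; significance level (p) reported versus control.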
The source holds these as a separate data set.

Assay [18] concerns Rattus norvegicus. Nature of the assay: Percentage of lesioned rats exhibiting contralateral turning after ip dosage of 0.1 mg/kg. As to conditions: route intraperitoneal. In short, it runs like this: as §3
In assay [19] the test system is Rattus norvegicus. Nature of the assay: Percentage of lesioned rats exhibiting contralateral turning after ip dosage of 1.0 mg/kg. The note with it: route intraperitoneal. Put shortly: as §3
For assay [20], the system named is Rattus norvegicus. The description is as §6. The note with it: route intraperitoneal. Put shortly:
as §8
This is another data set of the same source.

Assay [21] deals with Rattus norvegicus. Nature of the assay: Percentage of lesioned rats exhibiting contralateral turning after ip dosage of 0.05 mg/kg. As to conditions: route intraperitoneal. In short, it runs like this:
as §3

The test system of assay [22] is Rattus norvegicus. Nature of the assay: Control Serum prolactin level in reserpinized rat after i.p. administration at dosage of 0.0005 mg/kg. As to conditions: route intraperitoneal. Put shortly: as §9
Assay [23] concerns Rattus norvegicus. The experiment in a line: Dopaminergic activity causing prolactin inhibition in reserpinized rat after i.p. administration at dosage of 0.005 mg/kg. The note with it: ip, route intraperitoneal. Put shortly: as §8
Assay [24] deals with Rattus norvegicus. The experiment in a line: Tested for lowering of serum prolactin level in reserpinized rat after i.p. administration at dosage of 0.0005 mg/kg. As to conditions: route intraperitoneal. Put shortly: as §9
The test system of assay [25] is Rattus norvegicus. The experiment in a line: Dopaminergic activity causing prolactin inhibition in reserpinized rat after i.p. administration at dosage of 0.0005 mg/kg. As to conditions: ip, route intraperitoneal. Put shortly: as §9
Assay [26] has as its system Rattus norvegicus. The experiment in a line: Tested for average turns of rat / 1st 15 min at intraperitoneal dosage of 0.05 mg/kg. In short, it runs like this:
as §3

In assay [27] the test system is Rattus norvegicus. The experiment in a line: Tested for lowering of serum prolactin level in reserpinized rat after i.p. administration at dosage of 0.005 mg/kg. As to conditions: route intraperitoneal. In short, it runs like this:
as §9

Assay [28] deals with Rattus norvegicus. Nature of the assay: Control Serum prolactin level in reserpinized rat after i.p. administration at dosage of 0.005 mg/kg. The note with it: route intraperitoneal. In short, it runs like this:
as §9

On to `Cl.Cl.NC1CCc2n[nH]cc2C1` (configuration not stated), for which the inhibition in vivo at 5 mg/kg in the assay on Rattus norvegicus [1] was 14%. This molecule had an Exhibiting turning with Rattus norvegicus [2] of 0%. In the assay on Rattus norvegicus [3], the Average turns amounted to 0.
For the molecule `CCCN1CC(CO)C[C@@H]2Cc3c[nH]cc3CC21` (some centres not stated), the Exhibiting turning in the assay with Rattus norvegicus [4] was determined as 67%; with Rattus norvegicus [2], 100%. Also, the Average turns in the assay on Rattus norvegicus [5] was 8; in the assay on Rattus norvegicus [3] it was 109. In the assay listed under Rattus norvegicus [6], this molecule showed an inhibition in vivo at 0.05 mg/kg of 17%.
Take `CCCN(CCC)C1CCc2c[nH]cc2C1.O=C(O)/C=C\C(=O)O` (configuration not stated): the Average turns is given as 0 with Rattus norvegicus [7] and 52 in the assay on Rattus norvegicus [3]. The molecule further came in with a Concentration in the assay with Rattus norvegicus [8] of 59.8 ng/mL. Also, the Inhibition worked out at 59.8 ng/mL in the assay with Rattus norvegicus [9] and 47.6 ng/mL with Rattus norvegicus [12]. For the same molecule, the Exhibiting turning came out at 0% in the assay with Rattus norvegicus [10] and 40% in the assay with Rattus norvegicus [2]. For the same molecule, the inhibition in vivo at 0.5 mg/kg with Rattus norvegicus [11] amounted to 40%. In the assay with Rattus norvegicus [13], this molecule yielded a Serum level of 36.1 ng/mL. Moreover, the inhibition in vivo at 5 mg/kg in the assay on Rattus norvegicus [1] was 93%. In the assay filed under Rattus norvegicus [6], this molecule displayed an inhibition in vivo at 0.05 mg/kg of 20%.
`CCCN(CCC)C1Cc2cccc3[nH]cc(c23)C1.O=C(O)C(=O)O` (configuration not stated): the Average turns with Rattus norvegicus [7] worked out at 73; in the assay on Rattus norvegicus [14], 113. For the same molecule, the Inhibition in the assay on Rattus norvegicus [9] is 46.1 ng/mL; with Rattus norvegicus [12] it was 46.2 ng/mL. The Exhibiting turning is reported as 40% with Rattus norvegicus [10] and 60% in the assay with Rattus norvegicus [2]. In the assay with Rattus norvegicus [11], the inhibition in vivo at 0.5 mg/kg is 59%. Moreover, the Serum level with Rattus norvegicus [13] was 18.9 ng/mL. For the same molecule, the Control level in the assay with Rattus norvegicus [15] was 46.1 ng/mL. Besides, at 5 mg/kg the inhibition in vivo in the assay with Rattus norvegicus [1] was 95%. In the assay filed under Rattus norvegicus [6], this molecule showed an inhibition in vivo at 0.05 mg/kg of 0%.
On to `NC1CCc2c[nH]cc2C1` (configuration not stated), for which the inhibition in vivo at 5 mg/kg in the assay with Rattus norvegicus [1] was 24%. The molecule further came in with an Exhibiting turning in the assay with Rattus norvegicus [2] of 0%. Also, the Average turns in the assay with Rattus norvegicus [3] stood at 0.
`CCCN(CCC)C1CCc2n[nH]cc2C1.Cl.Cl` (configuration not stated) showed an inhibition in vivo at 0.05 mg/kg in the assay with Rattus norvegicus [16] of 1%. The molecule also displayed a Concentration in the assay on Rattus norvegicus [8] of 31.2 ng/mL. This molecule returned a Treatment in the assay with Rattus norvegicus [17] of 30.8 ng/mL. For the same molecule, at 0.5 mg/kg the inhibition in vivo in the assay on Rattus norvegicus [11] was 66%. In the assay with Rattus norvegicus [13], this molecule registered a Serum level of 10.6 ng/mL. The molecule also yielded an inhibition in vivo at 5 mg/kg in the assay on Rattus norvegicus [1] of 94%. The Exhibiting turning in the assay on Rattus norvegicus [18] came to 0%; in the assay on Rattus norvegicus [19], 60%. Besides, the figures for the Average turns in the assay with Rattus norvegicus [5] and in the assay with Rattus norvegicus [3] were 0 and 90, respectively. The Control in the assay on Rattus norvegicus [20] came out at 31.2 ng/mL.
In turn, `CN1CCC[C@@H]2Cc3c[nH]cc3CC21.O=C(O)/C=C\C(=O)O` (some centres not stated) had a Concentration in the assay with Rattus norvegicus [8] of 37.7 ng/mL. In addition, the inhibition in vivo at 0.5 mg/kg with Rattus norvegicus [11] amounted to 18%. The molecule also yielded a Serum level in the assay with Rattus norvegicus [13] of 30.9 ng/mL. For the same molecule, testing at 5 mg/kg with Rattus norvegicus [1] gave an inhibition in vivo of 90%. This molecule also displayed an Exhibiting turning in the assay with Rattus norvegicus [2] of 33%. The Average turns with Rattus norvegicus [3] was 19.
Consider `CCCN1CC(CSC)C[C@@H]2Cc3n[nH]cc3CC21.Cl.Cl` (some centres not stated), for which the Exhibiting turning in the assay with Rattus norvegicus [21] turned out to be 67%; in the assay with Rattus norvegicus [18] it was 50%; in the assay with Rattus norvegicus [19], 100%. Also, the Inhibition is 44.9 ng/mL with Rattus norvegicus [22], 31.5 ng/mL with Rattus norvegicus [24], 19.3 ng/mL in the assay on Rattus norvegicus [27] and 44.9 ng/mL in the assay on Rattus norvegicus [28]. This molecule showed an inhibition in vivo at 0.005 mg/kg with Rattus norvegicus [23] of 57%. The molecule also registered an inhibition in vivo at 0.0005 mg/kg in the assay on Rattus norvegicus [25] of 30%. Moreover, the results for the Average turns in the assay on Rattus norvegicus [5], in the assay with Rattus norvegicus [3] and in the assay on Rattus norvegicus [26] were 65, 81 and 80, respectively. The inhibition in vivo at 0.05 mg/kg in the assay filed under Rattus norvegicus [6] is 89%.
On to `CN1CCC[C@@H]2Cc3n[nH]cc3CC21.Cl.Cl` (some centres not stated), for which the Concentration in the assay on Rattus norvegicus [8] came to 31.7 ng/mL. Also, the Inhibition in the assay with Rattus norvegicus [9] came to 31.7 ng/mL; in the assay with Rattus norvegicus [12] it was 31.1 ng/mL. The molecule further displayed an inhibition in vivo at 0.5 mg/kg in the assay on Rattus norvegicus [11] of 42%. In the assay with Rattus norvegicus [13], this molecule displayed a Serum level of 18.5 ng/mL. This molecule also gave an inhibition in vivo at 5 mg/kg in the assay on Rattus norvegicus [1] of 84%. This molecule also showed an Exhibiting turning in the assay on Rattus norvegicus [19] of 0%. In addition, in the assay with Rattus norvegicus [3], the Average turns amounted to 0. The molecule also registered an inhibition in vivo at 0.05 mg/kg in the assay filed under Rattus norvegicus [6] of 2%.
